Assay results of several laboratories.
Target: MAP kinase-activated protein kinase 3 (MAPKAPK3, Homo sapiens, UniProt Q16644)

`CCOc1cc(-c2nncn2C)ccc1Nc1ncc2cc(C)nc(NCC(C)(C)C)c2n1` gave an inhibition of under 15% (enzyme activity; inhibitor; FRET; 1 µM).
The remaining activity of `COc1cc(Nc2cnc(C#N)c(O[C@H](C)CN(C)C)n2)ncc1-c1cnn(C)c1` is reported as 80% (enzyme activity; inhibitor; radiometric; 10 µM).
`N#CCCc1ccc2c(c1)-c1[nH]c3ccc([N+](=O)[O-])cc3c1CC(=O)N2` gave a remaining signal of 96.8% (cell-free assay; 0.5 µM).
With `CCN(CC)CCNC(=O)c1c(C)[nH]c(/C=C2\C(=O)Nc3ccc(F)cc32)c1C` the inhibition was -10% (enzyme activity; inhibitor; 0.3 µM).
The inhibition of `CN1CC(Oc2cnc(C#N)cc2-c2ccn3nc(NC(=O)C4CC4)cc3c2)C1` is reported as -1% (enzyme activity; inhibitor; 1 µM).
For `O=C1Nc2ccc(Cl)cc2C1=Cc1cc(Cl)c(O)c(Cl)c1`, the remaining signal was 88.4% (cell-free assay; 0.5 µM).
For `CC(C)(O)[C@H]1CC[C@H](Nc2ccc3ncc(-c4cccc(C(F)(F)F)c4)n3n2)CC1`, the remaining activity was 103% (enzyme activity; inhibitor; 1 µM).
For `O=C(Nc1cnn(-c2csc(C(=O)NC3COC3)c2)c1)Nc1c(F)cccc1Cl`, the remaining activity was 95.6% (enzyme activity; inhibitor; 5 µM).
The inhibition of `Cc1ccc(Nc2nccc(N(C)c3ccc4c(C)n(C)nc4c3)n2)cc1S(N)(=O)=O` is reported as -3% (enzyme activity; inhibitor; 10 µM).
The inhibition of `c1ccc(CNc2nc(N3CCOc4ccccc43)nc3c2CCCC3)cc1` is reported as -11.1% (target engagement in cells; inhibitor; chemoproteomics; 20 mM).
For `Cn1c(=O)n(-c2ccc(C(C)(C)C#N)cc2)c2c3cc(-c4cnc5ccccc5c4)ccc3ncc21`, the remaining activity was 110% (enzyme activity; inhibitor; 10 µM).
`CCCOc1ccc(OC)c(F)c1C(=O)c1ccc(C(=O)N[C@@H]2CNC[C@H]2NC(=O)c2ccc3[nH]ncc3c2)cc1` has a remaining activity of 68% (enzyme activity; inhibitor; 10 µM).
For `CNC(=O)c1cc(Oc2ccc(NC(=O)Nc3ccc(Cl)c(C(F)(F)F)c3)cc2)ccn1`, the inhibition was -5% (enzyme activity; inhibitor; 10 µM).
`CNc1cccc2cc(C(=O)Nc3ccc(C(=O)O)cc3)c(=O)[nH]c12` gave an inhibition of -3.2% (enzyme activity; inhibitor; 10 µM).
`FC(F)(F)Oc1cccc(-c2cnc3ccc(-c4ccncc4)nn23)c1` gave an activity vs control of 97% (enzyme activity; inhibitor; radiometric; 5 µM).
For `CC(C)(C)c1nc(-c2cccc(NS(=O)(=O)c3c(F)cccc3F)c2F)c(-c2ccnc(N)n2)s1`, the remaining activity was 92% (enzyme activity; inhibitor; radiometric; 1 µM).
`COc1cc2ncnc(Nc3ccc(Oc4ccccc4)cc3C)c2cc1OC` has an inhibition of 0% (enzyme activity; inhibitor; 1 µM).
`Cc1cnc(NC2CCOCC2)nc1-n1cnc(C(=O)NC(CN)c2cc(F)cc(Cl)c2)c1` (stereo not shown) gave a remaining activity of 110% (enzyme activity; inhibitor; radiometric; 1 µM).
`COc1cccc2c(NCc3ccccc3)nc(-n3c(N)nc4ccccc43)nc12` gave an inhibition of -7.4% (target engagement in cells; inhibitor; chemoproteomics; 20 mM).
